In ChEMBL document CHEMBL1156851, “Practical and efficient synthesis of pyrano[3,2-c]pyridone, pyrano[4,3-b]pyran and their hybrids with nucleoside as potential antiviral and antileishmanial agents” (Bioorg Med Chem Lett, 2010):

Tests used:
[1] = tested on: Leishmania donovani; assay: Antileishmanial activity against Leishmania donovani promastigotes; format: functional, organism-based
[2] = tested on: Human alphaherpesvirus 3; assay: Antiviral activity against thymidine kinase deficient Varicella zoster virus 07/1 infected in HEL cells assessed as reduction of viral plaque formation; format: functional, organism-based; conditions: Human alphaherpesvirus 3, 07/1, HEL
[3] = Cytotoxicity against HEL cells assessed as microscopically detectable alteration of cell morphology; format: cell-based; conditions: human
Method in brief: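 Cells are examined under the microscope after exposure. MCC is the minimum concentration that causes a microscopically detectable change in cell morphology.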

[4] = Cytotoxicity against HEL cells assessed as reduction of cell growth; format: cell-based; conditions: human
[5] = tested on: Human alphaherpesvirus 3; assay: Antiviral activity against thymidine kinase expressing Varicella Zoster Virus OKA infected in HEL cells assessed as reduction of viral plaque formation; format: functional, organism-based; conditions: Human alphaherpesvirus 3, OKA
[6] = tested on: Human betaherpesvirus 5; assay: Antiviral activity against Cytomegalovirus Davis infected in HEL cells assessed as reduction of viral plaque formation; format: functional, organism-based; conditions: Human betaherpesvirus 5, Davis
[7] = tested on: Human betaherpesvirus 5; assay: Antiviral activity against Cytomegalovirus AD169 infected in HEL cells assessed as reduction of viral plaque formation; format: functional, organism-based; conditions: Human betaherpesvirus 5, AD169, HEL

For `Cc1cc2c(c(=O)o1)C(c1cn([C@H]3C[C@H](O)[C@@H](CO)O3)c(=O)[nH]c1=O)C(C#N)=C(N)O2` (stereo not given in full), the IC50 [1] was > 200 µM, the EC50 [2] was 5.3 µM and the MCC [3] was > 100 µM. For the same compound, the CC50 [4] was 3.3 µM, the EC50 [5] was 1.8 µM and the EC50 [6] was 54.7 µM. The EC50 [7] was 54.7 µM.
In the case of `CC(=O)OC[C@H]1O[C@@H](n2cc(C(c3c(O)cc(C)[nH]c3=O)c3c(O)cc(C)[nH]c3=O)c(=O)[nH]c2=O)C[C@@H]1OC(C)=O`, the IC50 [1] is reported as > 200 µM, the EC50 [2] is reported as > 100 µM and the MCC [3] is reported as > 100 µM. The CC50 [4] was 36.9 µM, the EC50 [5] was > 100 µM and the EC50 [6] was > 100 µM. The EC50 [7] was > 100 µM.
In the case of `CC(=O)OC[C@H]1O[C@@H](n2cc(C(c3c(O)cc(C)n(C)c3=O)c3c(O)cc(C)n(C)c3=O)c(=O)[nH]c2=O)C[C@@H]1OC(C)=O`, the IC50 [1] is reported as > 200 µM, the EC50 [2] is reported as > 100 µM and the MCC [3] is reported as > 100 µM. For the same compound, the CC50 [4] was 20 µM, the EC50 [5] was 47.8 µM and the EC50 [6] was > 100 µM. The EC50 [7] was > 100 µM.
In the case of `Cc1cc(O)c(C(c2cn([C@H]3C[C@H](O)[C@@H](CO)O3)c(=O)[nH]c2=O)c2c(O)cc(C)[nH]c2=O)c(=O)[nH]1`, the IC50 [1] is reported as 43.5 µM, the EC50 [2] is reported as 1.66 µM and the MCC [3] is reported as > 100 µM. The CC50 [4] was 2.1 µM, the EC50 [5] was 0.32 µM and the EC50 [6] was > 100 µM. The EC50 [7] was 44.7 µM.
With `Cc1cc(O)c(C(c2cn([C@H]3C[C@H](O)[C@@H](CO)O3)c(=O)[nH]c2=O)c2c(O)cc(C)n(C)c2=O)c(=O)n1C` the IC50 [1] was > 200 µM, the EC50 [2] was 16.7 µM and the MCC [3] was > 100 µM. The CC50 [4] was 7.7 µM, the EC50 [5] was 2.2 µM and the EC50 [6] was > 100 µM. For the same compound, the EC50 [7] was 54.7 µM.
Compound `N=C(N)c1ccc(OCCCCCOc2ccc(C(=N)N)cc2)cc1` [PENTAMIDINE] has an IC50 [1] of 6.5 µM.
With `CC(=O)OC[C@H]1O[C@@H](n2cc(C3C(C#N)=C(N)Oc4cc(C)[nH]c(=O)c43)c(=O)[nH]c2=O)C[C@@H]1OC(C)=O` (stereo not given in full) the IC50 [1] was 140 µM, the EC50 [2] was > 100 µM and the MCC [3] was > 100 µM. The CC50 [4] was > 100 µM, the EC50 [5] was 100 µM and the EC50 [6] was > 100 µM. The EC50 [7] was > 100 µM.
For `CCn1c(C)cc2c(c1=O)C(c1cn([C@H]3C[C@H](OC(C)=O)[C@@H](COC(C)=O)O3)c(=O)[nH]c1=O)C(C#N)=C(N)O2` (stereo not given in full), the IC50 [1] was > 200 µM, the EC50 [2] was > 100 µM and the MCC [3] was > 100 µM. The CC50 [4] was > 100 µM, the EC50 [5] was > 100 µM and the EC50 [6] was > 100 µM. For the same compound, the EC50 [7] was > 100 µM.
With `CC(=O)OC[C@H]1O[C@@H](n2cc(C(c3c(O)cc(C)oc3=O)c3c(O)cc(C)oc3=O)c(=O)[nH]c2=O)C[C@@H]1OC(C)=O` the IC50 [1] was > 200 µM, the EC50 [2] was 48.6 µM and the MCC [3] was > 100 µM. For the same compound, the CC50 [4] was 3.8 µM, the EC50 [5] was 40.2 µM and the EC50 [6] was > 100 µM. For the same compound, the EC50 [7] was > 100 µM.
For `Nc1ccn(C[C@@H](CO)OCP(=O)(O)O)c(=O)n1` [CIDOFOVIR], the MCC [3] was > 1270 µM, the CC50 [4] was 175 µM and the EC50 [6] was 0.9 µM.
For `CCn1c(C)cc2c(c1=O)C(c1cn([C@H]3C[C@H](O)[C@@H](CO)O3)c(=O)[nH]c1=O)C(C#N)=C(N)O2` (stereo not given in full), the IC50 [1] was > 200 µM, the EC50 [2] was > 100 µM and the MCC [3] was > 100 µM. For the same compound, the CC50 [4] was > 100 µM, the EC50 [5] was 71.2 µM and the EC50 [6] was > 100 µM. For the same compound, the EC50 [7] was > 100 µM.
In the case of `CC(=O)OC[C@H]1O[C@@H](n2cc(C3C(C#N)=C(N)Oc4cc(C)n(C)c(=O)c43)c(=O)[nH]c2=O)C[C@@H]1OC(C)=O` (stereo not given in full), the IC50 [1] is reported as > 200 µM, the EC50 [2] is reported as > 100 µM and the MCC [3] is reported as > 100 µM. The CC50 [4] was > 100 µM, the EC50 [5] was > 100 µM and the EC50 [6] was > 100 µM. For the same compound, the EC50 [7] was > 100 µM.
With `Nc1nc2c(ncn2COCCO)c(=O)[nH]1` [ACYCLOVIR] the MCC [3] was > 1780 µM, the CC50 [4] was 1780 µM and the EC50 [5] was 0.84 µM.
In the case of `Cc1cc(O)c(C(c2cn([C@H]3C[C@H](O)[C@@H](CO)O3)c(=O)[nH]c2=O)c2c(O)cc(C)oc2=O)c(=O)o1`, the IC50 [1] is reported as > 200 µM, the EC50 [2] is reported as 2.62 µM and the MCC [3] is reported as > 100 µM. For the same compound, the CC50 [4] was 1.8 µM, the EC50 [5] was 0.6 µM and the EC50 [6] was 20 µM. It also gave an EC50 [7] of 20 µM.
With `CC(=O)OC[C@H]1O[C@@H](n2cc(C3C(C#N)=C(N)Oc4cc(C)oc(=O)c43)c(=O)[nH]c2=O)C[C@@H]1OC(C)=O` (stereo not given in full) the IC50 [1] was > 200 µM, the EC50 [2] was > 100 µM and the MCC [3] was > 100 µM. For the same compound, the CC50 [4] was 8.9 µM, the EC50 [5] was 48.1 µM and the EC50 [6] was > 100 µM. The EC50 [7] was > 100 µM.
In the case of `Cc1cc2c(c(=O)[nH]1)C(c1cn([C@H]3C[C@H](O)[C@@H](CO)O3)c(=O)[nH]c1=O)C(C#N)=C(N)O2` (stereo not given in full), the IC50 [1] is reported as 10.6 µM, the EC50 [2] is reported as > 100 µM and the MCC [3] is reported as > 100 µM. For the same compound, the CC50 [4] was > 100 µM, the EC50 [5] was 55.7 µM and the EC50 [6] was > 100 µM. For the same compound, the EC50 [7] was > 100 µM.
In the case of `Cc1cc2c(c(=O)n1C)C(c1cn([C@H]3C[C@H](O)[C@@H](CO)O3)c(=O)[nH]c1=O)C(C#N)=C(N)O2` (stereo not given in full), the IC50 [1] is reported as > 200 µM, the EC50 [2] is reported as > 100 µM and the MCC [3] is reported as > 100 µM. The CC50 [4] was > 100 µM, the EC50 [5] was 74.6 µM and the EC50 [6] was > 100 µM. The EC50 [7] was > 100 µM.
